Test results taken from ChEMBL document CHEMBL3352032, “Antiplasmodial activity of new 4-aminoquinoline derivatives against chloroquine resistant strain” (Bioorg Med Chem, 2014).

Assays:
[1] = Inhibition of beta-hematin formation assessed as inhibition of hemozoin formation by UV spectrophotometry; type: physicochemical
How it was run: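 β-Hematin polymerization induced by 1-oleoyl-rac-glycerol, read at 405 nm by UV spectrophotometry. Triplicate values expressed as percent inhibition relative to drug-free hemozoin formation. IC50 in millimolar equivalents of compound relative to hemin, from sigmoidal dose-response non-linear regression. Means ± SD from at least three experiments in duplicate.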

[2] = Association constant, log K of the compound in aqueous DMSO at pH 7.5 assessed as complex formation by UV spectrophotometry; type: physicochemical; settings: buffer
How it was run: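 Spectrophotometric titration of hematin with compound in 40% aqueous DMSO, 20 mM HEPES, pH 7.5, 25 °C; hematin monomeric under these conditions. Association constant fitted for 1:1 compound:hematin complex. Means ± SD from at least three experiments in duplicate.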

[3] = test system: Plasmodium falciparum; assay: Antiplasmodial activity against chloroquine-sensitive Plasmodium falciparum 3D7 after 72 hrs by SYBR Green-1 staining-based fluorescence assay; type: functional, organism-based; settings: 3D7, 72 h
How it was run: (§1)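 Compounds were dissolved in DMSO as 10 mM stocks and two-fold serially diluted. Dilutions were incubated with a 1.0% parasitized cell suspension at 0.8% parasitemia, using an asynchronous culture with more than 80% ring stages. Incubation was 72 h at 37 °C in 5% CO2/air. Lysis buffer with 2x SYBR Green-1 was then added for 1 h at 37 °C, and fluorescence (RFU) was read at 485±20 nm.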

[4] = test system: Plasmodium falciparum; assay: Resistance index, ratio of IC50 for chloroquine-resistant Plasmodium falciparum K1 to IC50 for chloroquine-sensitive Plasmodium falciparum 3D7; type: functional
How it was run: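 The index is the IC50 against K1 divided by the IC50 against 3D7. Both IC50s come from the 72 h SYBR Green-1 fluorescence assay: two-fold serial dilutions from 10 mM DMSO stocks, 1.0% parasitized cells at 0.8% parasitemia (>80% rings), 37 °C, 5% CO2.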

[5] = test system: Plasmodium falciparum; assay: Antiplasmodial activity against chloroquine-resistant Plasmodium falciparum K1 after 72 hrs by SYBR Green-1 staining-based fluorescence assay; type: functional, organism-based; settings: K1, 72 h; how it was run: as §1
[6] = Selectivity index, ratio of CC50 for African green monkey Vero cells to IC50 for Plasmodium falciparum; type: functional
How it was run: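 Vero cells exposed to compound dilutions for 72 h; cytotoxicity read by MTT, CC50 by nonlinear regression of dose-response curves. Antiplasmodial IC50 from P. falciparum asynchronous culture (>80% rings, 0.8% parasitemia, 1% hematocrit suspension), twofold serial dilutions, 72 h at 37 °C, 5% CO2, SYBR Green I fluorescence. SI = CC50/IC50.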

SMILES	IC50 [1]	inhibition (INH) [1]	log K [2]	IC50 [3]	Ratio IC50 [4]	IC50 [5]	Ratio CC50/IC50 [6]
CN1CCN(C(=O)[C@H](Cc2c[nH]c3ccccc23)Nc2ccnc3cc(Cl)ccc23)CC1	0.3302 mMequiv	Dose-dependent effect	6.36	223 nM	1.17	262 nM	392
CCN(CC)CCNC(=O)[C@H](C)Nc1ccnc2cc(Cl)ccc12	0.1531 mMequiv	Dose-dependent effect	6.03	35.4 nM	>14.13	> 500 nM	5834
CC(C)(C)OC(=O)N[C@@H](Cc1ccccc1)C(=O)C=[N+]=[N-]						55.3 nM	
CN1CCN(C(=O)CCCNc2ccnc3cc(Cl)ccc23)CC1	0.2023 mMequiv	Dose-dependent effect	6.52	65.1 nM	11.99	781 nM	4432
CSCC[C@H](Nc1ccnc2cc(Cl)ccc12)C(=O)N1CCN(C)CC1	0.3595 mMequiv	Dose-dependent effect	5.04	58.4 nM	2.2	129 nM	3821
CCN(CC)CCCC(C)Nc1ccnc2cc(Cl)ccc12 (centres undefined) [CHLOROQUINE]	0.17 mMequiv		5.52				
CC(C)[C@H](Nc1ccnc2cc(Cl)ccc12)C(=O)N1CCN(C)CC1	0.2349 mMequiv	Dose-dependent effect	6.39	271 nM	2.21	599 nM	1023
CC(C)C[C@H](Nc1ccnc2cc(Cl)ccc12)C(=O)N1CCN(C)CC1	0.2283 mMequiv	Dose-dependent effect	5.38	60.2 nM	2.44	147 nM	905
CN1CCN(C(=O)C[C@H](Cc2ccccc2)Nc2ccnc3cc(Cl)ccc23)CC1	0.1739 mMequiv	Dose-dependent effect	5.8	19.2 nM	2.87	55.3 nM	5846
CN1CCN(C(=O)CNc2ccnc3cc(Cl)ccc23)CC1	0.1915 mMequiv	Dose-dependent effect	7.34	149 nM	1.18	177 nM	1566
CN1CCN(C(=O)[C@H](CO)Nc2ccnc3cc(Cl)ccc23)CC1	0.3604 mMequiv	Dose-dependent effect	5.68	116 nM	7.96	925 nM	1976
C[C@H](O)[C@H](Nc1ccnc2cc(Cl)ccc12)C(=O)N1CCN(C)CC1	0.3837 mMequiv	Dose-dependent effect	6.07	142 nM	>9.67	> 1380 nM	1934
CC(C)[C@H](CC(=O)N1CCN(C)CC1)Nc1ccnc2cc(Cl)ccc12	0.2286 mMequiv	Dose-dependent effect	5.33	44.1 nM	7.33	324 nM	6045
CN1CCN(C(=O)CC[C@H](Cc2ccccc2)Nc2ccnc3cc(Cl)ccc23)CC1	0.1961 mMequiv	Dose-dependent effect	5.32	11.5 nM	6.18	71.2 nM	11350
CN1CCN(C(=O)CCNc2ccnc3cc(Cl)ccc23)CC1	0.3293 mMequiv	Dose-dependent effect	6.43	35.9 nM	11.1	398 nM	6472
CC[C@H](C)[C@H](Nc1ccnc2cc(Cl)ccc12)C(=O)N1CCN(C)CC1	0.2295 mMequiv	Dose-dependent effect	5.72	83.8 nM	4.34	365 nM	2188
C[C@H](Nc1ccnc2cc(Cl)ccc12)C(=O)N1CCN(c2ccccc2)CC1	0.2082 mMequiv	Dose-dependent effect	5.94	> 500 nM		> 500 nM	
C[C@H](Nc1ccnc2cc(Cl)ccc12)C(=O)NCCN1CCCCC1	0.2166 mMequiv	Dose-dependent effect	5.73	64.1 nM	>7.8	> 500 nM	3025
CC[C@H](C)[C@@H](CC(=O)N1CCN(C)CC1)Nc1ccnc2cc(Cl)ccc12	0.2197 mMequiv	Dose-dependent effect	6.26	33 nM	5.08	168 nM	7613
CN1CCN(C(=O)[C@H](Cc2ccccc2)Nc2ccnc3cc(Cl)ccc23)CC1	0.6619 mMequiv	Dose-dependent effect	5.11	109 nM	1.06	116 nM	429
CC[C@H](C)[C@H](NC(=O)OC(C)(C)C)C(=O)C=[N+]=[N-]						168 nM	
C[C@H](Nc1ccnc2cc(Cl)ccc12)C(=O)N1CCN(C)CC1	0.1677 mMequiv	Dose-dependent effect	5.36	73.8 nM	2.79	207 nM	2900
CCN(CC)CCCNC(=O)[C@H](C)Nc1ccnc2cc(Cl)ccc12	0.2145 mMequiv	Dose-dependent effect	5.27	82.6 nM	>6.05	> 500 nM	2585
C[C@H](Nc1ccnc2cc(Cl)ccc12)C(=O)NCCCN(C)C	0.176 mMequiv	Dose-dependent effect	5.34	142 nM	>3.51	> 500 nM	2606
